Experimental findings from ChEMBL document CHEMBL3112537, “A novel series of 6-substituted 3-(pyrrolidin-1-ylmethyl)chromen-2-ones as selective monoamine oxidase (MAO) A inhibitors” (Eur J Med Chem, 2014) are described below.

Where only a bound is given, the exact number is not on record here.

For data set [1], the species on record is Homo sapiens. The data set can be described thus: Selectivity index, ratio of IC50 for human recombinant MAO-B to IC50 for human recombinant MAO-A. The essentials: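 Selectivity index for MAO A = IC50(MAO B)/IC50(MAO A), with both human isoforms assayed against kynuramine substrate.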
The nature of data set [2]: Aqueous solubility of the compound in saline solution. Format: physicochemical.
Data set [3] concerns Rattus norvegicus. The data set can be described thus: In vivo inhibition of MAO-A in Sprague-Dawley rat assessed as 3,4-dihydroxyphenylacetic acid level in brain striatum at 53 umol/kg, sc after 1 hr by HPLC/EC analysis relative to control. Format: functional. Also noted: scale not given: the % may be the effect or the level left. The essentials:
(§1)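 Freely moving rats were given a subcutaneous dose and sacrificed 1 h later. Striatal DOPAC, 3-MT and 5-HIAA were measured post mortem and expressed as % of saline control (n = 4). Significance was tested by Student's t-test (P < 0.05).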

Data set [4] has as its system Rattus norvegicus. The data set can be described thus: In vivo inhibition of MAO-A in Sprague-Dawley rat assessed as 3-methoxytyramine level in brain striatum at 53 umol/kg, sc after 1 hr by HPLC/EC analysis relative to control. Also noted: scale not given: the % may be the effect or the level left. The data set is classed as functional. The gist of the method:
as §1

In data set [5] the test system is Rattus norvegicus. Put plainly: In vivo inhibition of MAO-A in Sprague-Dawley rat assessed as 5-hydroxyindoleacetic acid in brain striatum at 53 umol/kg, sc after 1 hr by HPLC/EC analysis relative to control. The data set is classed as functional. Also noted: scale not given: the % may be the effect or the level left. The essentials: as §1
Data set [6] has as its system Rattus norvegicus. Put plainly: In vivo inhibition of MAO-A in Sprague-Dawley rat assessed as 3-methoxytyramine level in brain striatum at 100 umol/kg, sc after 1 hr by HPLC/EC analysis relative to control. Format: functional. Also noted: scale not given: the % may be the effect or the level left. The gist of the method:
(§2)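 Freely moving rats dosed subcutaneously and sacrificed 1 h later. Striatal DOPAC, 3-MT and 5-HIAA were measured post mortem and expressed as % of saline control (n = 4). Significance was by Student's t-test, P < 0.05.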

Data set [7] concerns Rattus norvegicus. The data set can be described thus: In vivo inhibition of MAO-A in Sprague-Dawley rat assessed as 5-hydroxyindoleacetic acid in brain striatum at 100 umol/kg, sc after 1 hr by HPLC/EC analysis relative to control. The data set is classed as functional. Further details: scale not given: the % may be the effect or the level left. The essentials: as §2
Data set [8] relates to Rattus norvegicus. Put plainly: In vivo inhibition of MAO-A in Sprague-Dawley rat assessed as 3,4-dihydroxyphenylacetic acid level in brain striatum at 100 umol/kg, sc after 1 hr by HPLC/EC analysis relative to control. Format: functional. Further details: scale not given: the % may be the effect or the level left. The gist of the method: as §2
A short description of data set [9]: Metabolic stability in rat liver microsomes assessed as compound remaining at 5 uM after 60 mins by LC-MS/MS analysis. The data set is classed as ADME. As to conditions: read-out: Stability. The gist of the method:
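Incubation with rat liver microsomes, read as % of compound remaining after 60 min.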

Data set [10] deals with D(2) dopamine receptor (Homo sapiens, UniProt P14416). Put plainly: Antagonist activity at dopamine D2 receptor (unknown origin) expressed in HEK cells co-expressing Gqi5 assessed as inhibition of dopamine-induced effect by FLIPR assay. The data set is classed as cell-based, HEK293.
Chain of D(2) dopamine receptor (P14416 whole entry): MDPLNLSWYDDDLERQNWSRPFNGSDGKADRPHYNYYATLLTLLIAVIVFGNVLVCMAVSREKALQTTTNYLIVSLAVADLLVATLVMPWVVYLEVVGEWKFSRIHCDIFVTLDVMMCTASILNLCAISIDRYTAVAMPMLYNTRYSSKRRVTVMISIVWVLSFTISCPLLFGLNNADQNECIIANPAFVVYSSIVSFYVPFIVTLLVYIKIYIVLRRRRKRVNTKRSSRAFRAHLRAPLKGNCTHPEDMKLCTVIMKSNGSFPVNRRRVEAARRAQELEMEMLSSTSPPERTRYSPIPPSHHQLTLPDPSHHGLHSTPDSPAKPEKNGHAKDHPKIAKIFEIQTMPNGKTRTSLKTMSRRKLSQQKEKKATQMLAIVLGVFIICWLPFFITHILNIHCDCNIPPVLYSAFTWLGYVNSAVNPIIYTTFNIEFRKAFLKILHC
Data set [11] deals with T1, Amine oxidase [flavin-containing] B (Homo sapiens, UniProt P27338).
T1 sequence (P27338 whole entry): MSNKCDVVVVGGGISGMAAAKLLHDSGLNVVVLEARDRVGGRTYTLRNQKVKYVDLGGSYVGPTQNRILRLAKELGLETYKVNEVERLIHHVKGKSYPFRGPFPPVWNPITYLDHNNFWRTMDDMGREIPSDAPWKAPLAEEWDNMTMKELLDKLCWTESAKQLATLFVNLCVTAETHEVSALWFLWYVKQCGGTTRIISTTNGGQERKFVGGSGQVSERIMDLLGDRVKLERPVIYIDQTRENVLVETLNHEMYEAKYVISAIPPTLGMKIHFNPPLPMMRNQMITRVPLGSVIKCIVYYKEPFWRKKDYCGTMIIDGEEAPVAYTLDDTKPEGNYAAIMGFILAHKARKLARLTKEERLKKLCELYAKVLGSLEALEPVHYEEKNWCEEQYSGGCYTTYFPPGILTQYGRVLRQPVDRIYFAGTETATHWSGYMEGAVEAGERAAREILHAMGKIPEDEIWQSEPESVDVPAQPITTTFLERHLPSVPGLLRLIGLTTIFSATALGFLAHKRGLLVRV
The data set can be described thus: Inhibition of human recombinant MAO-B assessed as kynuramine oxidation to 4-hydroxyquinoline after 40 mins by LC-MS/MS analysis. The gist of the method: (§3)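 Human MAO A and MAO B inhibition using kynuramine as a mixed substrate for both isoforms. IC50 is given as the mean ± SE of duplicate determinations.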

For data set [12], the target named is T2, Amine oxidase [flavin-containing] A (Homo sapiens, UniProt P21397).
T2 sequence (P21397 whole entry): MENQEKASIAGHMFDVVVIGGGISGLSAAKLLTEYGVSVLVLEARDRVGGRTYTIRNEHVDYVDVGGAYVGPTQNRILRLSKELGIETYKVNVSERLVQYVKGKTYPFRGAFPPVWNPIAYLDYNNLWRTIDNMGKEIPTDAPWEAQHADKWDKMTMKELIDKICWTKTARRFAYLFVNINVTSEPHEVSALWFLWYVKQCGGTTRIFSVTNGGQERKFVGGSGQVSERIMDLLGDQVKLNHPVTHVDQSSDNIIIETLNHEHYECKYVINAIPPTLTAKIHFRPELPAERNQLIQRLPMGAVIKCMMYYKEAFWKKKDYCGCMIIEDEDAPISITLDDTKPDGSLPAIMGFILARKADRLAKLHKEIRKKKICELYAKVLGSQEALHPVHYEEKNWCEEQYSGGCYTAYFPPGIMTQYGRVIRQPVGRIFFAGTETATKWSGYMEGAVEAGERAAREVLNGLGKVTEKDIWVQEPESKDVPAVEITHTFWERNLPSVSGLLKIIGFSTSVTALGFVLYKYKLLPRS
Put plainly: Inhibition of human recombinant MAO-A assessed as kynuramine oxidation to 4-hydroxyquinoline after 40 mins by LC-MS/MS analysis. The essentials: as §3

`COc1ccc2oc(=O)c(CN3CCCC3)cc2c1`: in [1], the Ratio IC50 is more than 22.3.

A word on the solubility: it is how much of the substance goes into solution per volume. With `Cl.O=c1oc2ccc(C(F)(F)F)cc2cc1CN1CCCC1`, the solubility in data set [2] was more than 5000 µg/mL.

Regarding `C#CCN(C)[C@H](C)Cc1ccccc1` [SELEGILINE], the Activity in data set [3] was 36%; in [4], 146%; in data set [5], 96%.

In general, IC50 refers to the concentration that inhibits the measured activity by half. For the compound `CCCNCc1cc2ccccc2oc1=O`, the Activity in [6] amounted to 89%; in data set [7] it was 116%; in data set [8] it was 70%. Further, in [9], the remaining at 1 h, 5 µM was 0%. Moreover, the IC50 was more than 30 µM in [10], 62.3 µM in data set [11] and 17.1 µM in [12].

Take `Cl.O=c1oc2ccc([N+](=O)[O-])cc2cc1CN1CCCC1`: the solubility in [2] is more than 5000 µg/mL.

For `O=c1oc2ccc(OCc3ccccc3)cc2cc1CN1CCCC1`, the IC50 in data set [11] and in [12] was more than 100 µM in each case.

`CCCCOc1ccc2oc(=O)c(CNCC)cc2c1`: the Ratio IC50 in data set [1] stood at 3.7. The figures for the IC50 in data set [11] and in [12] were 7.34 µM and 1.95 µM, respectively.

Consider `Br.O=c1oc2ccc(O)cc2cc1CN1CCCC1`, for which the solubility in data set [2] was more than 5000 µg/mL.

Turning to `O=c1oc2ccccc2cc1CN1CCCC1` [listing 1 of 2 here], the results for the Activity in [6], in data set [7] and in data set [8] were 164%, 106% and 58%, respectively. Also, in [9], the remaining at 1 h, 5 µM is less than 5%. Besides, the figures for the IC50 in [11] and in data set [12] were more than 100 µM and 6.32 µM, respectively.

On to `O=c1oc2ccccc2cc1CN1CCCC1` [listing 2 of 2 here], for which, in data set [1], the Ratio IC50 was more than 15.8.

In data set [2], `Cl.Nc1ccc2oc(=O)c(CN3CCCC3)cc2c1` came in with a solubility of more than 5000 µg/mL.

`CCCNCc1cc2ccccc2oc1=O.Cl` showed a solubility in [2] of more than 5000 µg/mL.
